Data on 28 molecules can be found in ChEMBL document CHEMBL2331274, “SAR based design of nicotinamides as a novel class of androgen receptor antagonists for prostate cancer” (J Med Chem, 2013).

The source made the active and inactive calls. The rule behind the calls is not given here.

In assay [1] the target is T1, Androgen receptor (Mus musculus) (UniProt P19091).
T1 sequence (whole entry): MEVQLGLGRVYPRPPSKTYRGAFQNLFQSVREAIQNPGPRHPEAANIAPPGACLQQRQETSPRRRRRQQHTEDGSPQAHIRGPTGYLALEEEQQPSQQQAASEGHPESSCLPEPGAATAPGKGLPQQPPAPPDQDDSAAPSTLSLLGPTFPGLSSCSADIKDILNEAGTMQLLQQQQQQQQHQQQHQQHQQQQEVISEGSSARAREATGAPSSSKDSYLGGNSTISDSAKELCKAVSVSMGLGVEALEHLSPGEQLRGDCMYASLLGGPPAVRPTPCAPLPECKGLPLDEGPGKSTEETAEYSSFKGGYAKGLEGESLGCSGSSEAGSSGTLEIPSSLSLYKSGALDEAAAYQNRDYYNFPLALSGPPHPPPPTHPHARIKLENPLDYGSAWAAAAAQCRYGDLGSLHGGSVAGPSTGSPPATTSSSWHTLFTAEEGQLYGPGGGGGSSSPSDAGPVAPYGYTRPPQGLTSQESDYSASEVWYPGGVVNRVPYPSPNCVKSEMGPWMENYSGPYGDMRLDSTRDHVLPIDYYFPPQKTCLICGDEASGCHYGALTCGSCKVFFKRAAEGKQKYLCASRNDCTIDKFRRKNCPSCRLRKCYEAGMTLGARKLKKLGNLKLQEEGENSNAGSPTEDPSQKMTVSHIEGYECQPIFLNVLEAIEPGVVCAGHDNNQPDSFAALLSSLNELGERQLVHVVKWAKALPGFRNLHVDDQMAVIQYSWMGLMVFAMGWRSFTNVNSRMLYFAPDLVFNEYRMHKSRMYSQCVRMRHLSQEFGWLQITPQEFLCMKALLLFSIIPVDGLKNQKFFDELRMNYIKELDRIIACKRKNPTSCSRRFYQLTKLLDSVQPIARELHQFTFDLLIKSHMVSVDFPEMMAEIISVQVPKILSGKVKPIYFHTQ
The assay can be described thus: Agonist activity at mouse androgen receptor at 10 uM after 24 hrs by cell-based luciferase reporter gene assay relative to control. An outline of the steps: (§1)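 Transcriptional activity is expressed as a percentage after 10 μM compound, given alone for agonist mode or with 10 nM DHT for antagonist mode. Data are from triplicate experiments.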

Assay [2] deals with T1, Androgen receptor (Mus musculus). The assay can be described thus: Antagonist activity against mouse androgen receptor assessed as reduction of 10 nM DHT-induced transcriptional activity at 10 uM after 24 hrs by cell-based luciferase reporter gene assay relative to control. An outline of the steps: as §1

The molecule `Cc1cccc(NC(=O)c2ccc(N3CCc4cc(OC(C)C)ccc4C3)nc2)n1` had an Activity in assay [1] of 3.5%. In addition, the inhibition in assay [2] is 95.3%.

Molecule `CCOc1ccc2c(c1OCC)CCN(c1ccc(C(=O)Nc3cccc(C)n3)cn1)C2` showed an Activity in assay [1] of 1%. Moreover, the inhibition in assay [2] came out at 88.3%.

In turn, `COc1cc2c(cc1OC)CN(c1ccc(C(=O)Nc3ccc(C)cn3)cn1)CC2` returned an Activity in assay [1] of 2.8%. Also, the inhibition in assay [2] was 67.6%.

Consider `CCOc1ccc2c(c1OCc1ccccc1)CCN(c1ccc(C(=O)N(C)c3cccc(C)n3)cn1)C2`, for which, in assay [1], the Activity was 1.6%. Also, the inhibition in assay [2] is 77.5%.

`COc1ccc(CNC(=O)c2ccc(N3CCc4ccccc4C3)nc2)cc1` returned an Activity in assay [1] of 9%. Besides, the inhibition in assay [2] was determined as 58.2%.

Take `Cc1cccnc1NC(=O)c1ccc(Cl)nc1`: the Activity in assay [1] was 3.8%. The inhibition in assay [2] was 0.6%.

For `Cc1ccnc(NC(=O)c2ccc(N3CCc4ccccc4C3)nc2)c1`, in assay [1], the Activity is 3.6%. For the same molecule, the inhibition in assay [2] is 58.6%.

In assay [1], `COc1ccc(CNC(=O)c2ccc(N3CCCCC3)nc2)cc1` displayed an Activity of 11.1%. Moreover, the inhibition in assay [2] was determined as 19.4%.

Consider `O=C(Nc1nccs1)c1ccc(N2CCc3ccccc3C2)nc1`, for which the Activity in assay [1] worked out at 9.7%. The inhibition in assay [2] was determined as 57.4%.

The molecule `O=C(Nc1ccccc1)c1ccc(C(=O)N2CCc3ccccc3C2)nc1` returned an Activity in assay [1] of 7.8%. In assay [2], the inhibition was determined as 33.1%.

As to `Cc1cccc(NC(=O)c2ccc(N3CCc4cc(OCc5ccccc5)ccc4C3)nc2)n1`, the Activity in assay [1] amounted to 4.5%. Also, the inhibition in assay [2] came to 61.3%.

On to `CCOc1c(Cl)c(Cl)c2c(c1OCc1ccccc1)CCN(c1ccc(C(=O)Nc3cccc(C)n3)cn1)C2`, for which the Activity in assay [1] was determined as 1%. The inhibition in assay [2] stood at 86.4%.

Consider `Cc1ccnc(NC(=O)c2ccc(Cl)nc2)c1`, for which, in assay [1], the Activity was 6.4%. For the same molecule, the inhibition entry in assay [2] is “inactive”.

Molecule `COc1cc2c(c(OC)c1OC)CCN(c1ccc(C(=O)Nc3cccc(C)n3)cn1)C2` yielded an Activity in assay [1] of 0.8%. In addition, the inhibition in assay [2] is 89.1%.

With `CCOc1ccc2c(c1OC)CCN(c1ccc(C(=O)Nc3cccc(C)n3)cn1)C2`, the Activity in assay [1] is 1.7%. Also, in assay [2], the inhibition came out at 91%.

In the case of `CCOc1ccc2c(c1OC)CCN(c1ccc(C(=O)Nc3cccc(OC)c3)cn1)C2`, the Activity in assay [1] is 1.8%. In addition, in assay [2], the inhibition was found to be 91.4%.

As for `COc1ccccc1N(C)C(=O)c1ccc(N2CCc3ccccc3C2)nc1`, in assay [1], the Activity was determined as 9%. For the same molecule, the inhibition in assay [2] amounted to 48.8%.

With `COc1ccccc1NC(=O)c1ccc(N2CCc3ccccc3C2)nc1`, the Activity in assay [1] is 7.4%. Besides, the inhibition in assay [2] came to 59%.

As for `O=C(Nc1ccccn1)c1ccc(Cl)nc1`, in assay [1], the Activity came to 4.9%. Further, the inhibition entry in assay [2] was “inactive”.

As for `Cc1cccnc1NC(=O)c1ccc(N2CCc3ccccc3C2)nc1`, the Activity in assay [1] is 5%. For the same molecule, in assay [2], the inhibition came out at 64.1%.

In the case of `COc1cc2c(cc1OC)CN(c1ccc(C(=O)Nc3ncccc3C)cn1)CC2`, the Activity in assay [1] was determined as 3.1%. Moreover, the inhibition in assay [2] was found to be 60.9%.

Consider `COc1ccc(NC(=O)c2ccc(N3CCc4ccccc4C3)nc2)cn1`, for which the Activity in assay [1] amounted to 7.2%. The inhibition in assay [2] worked out at 79.6%.

Turning to `COc1cccc(N(C)C(=O)c2ccc(N3CCc4ccccc4C3)nc2)c1`, the Activity in assay [1] came out at 12.5%. In addition, in assay [2], the inhibition is 46.4%.

`Cc1cccc(NC(=O)c2ccc(N3CCN(C)CC3)nc2)n1` yielded an Activity in assay [1] of 14.1%. The inhibition result in assay [2] is “inactive”.

`O=C(Nc1ccccn1)c1ccc(N2CCc3ccccc3C2)nc1` registered an Activity in assay [1] of 5.6%. The inhibition in assay [2] is 86.4%.

Regarding `Cc1cccc(NC(=O)c2ccc(N3CCCCC3)nc2)n1`, the Activity in assay [1] amounted to 6.8%. Besides, the inhibition in assay [2] was determined as 65.7%.

In the case of `CCOc1c(Cl)c(Cl)c2c(c1OCC)CCN(c1ccc(C(=O)Nc3cccc(C)n3)cn1)C2`, the Activity in assay [1] worked out at 2.6%. In assay [2], the inhibition is 30.5%.

Take `COc1ccc2c(c1)CCN(c1ccc(C(=O)Nc3cccc(C)n3)cn1)C2`: the Activity in assay [1] came out at 4%. In assay [2], the inhibition was 94.9%.
